Source: PubChem BioAssay
hERG rescue: compounds protecting human hERG from proarrhythmic drug block. AID 1511. hit rate 0.51% among 310,000. CHO-hERG, FluxOR thallium flux, dofetilide IC70 present. activation (rescue from dofetilide block), less the hit threshold, % at 10 µM. Q12809;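 active = activation above the mean of controls blocked by dofetilide plus 5 SD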;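 note: thallium influx through hERG after potassium depolarization seen as dye fluorescence rise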
Target sequence (Q12809 whole entry, looked up): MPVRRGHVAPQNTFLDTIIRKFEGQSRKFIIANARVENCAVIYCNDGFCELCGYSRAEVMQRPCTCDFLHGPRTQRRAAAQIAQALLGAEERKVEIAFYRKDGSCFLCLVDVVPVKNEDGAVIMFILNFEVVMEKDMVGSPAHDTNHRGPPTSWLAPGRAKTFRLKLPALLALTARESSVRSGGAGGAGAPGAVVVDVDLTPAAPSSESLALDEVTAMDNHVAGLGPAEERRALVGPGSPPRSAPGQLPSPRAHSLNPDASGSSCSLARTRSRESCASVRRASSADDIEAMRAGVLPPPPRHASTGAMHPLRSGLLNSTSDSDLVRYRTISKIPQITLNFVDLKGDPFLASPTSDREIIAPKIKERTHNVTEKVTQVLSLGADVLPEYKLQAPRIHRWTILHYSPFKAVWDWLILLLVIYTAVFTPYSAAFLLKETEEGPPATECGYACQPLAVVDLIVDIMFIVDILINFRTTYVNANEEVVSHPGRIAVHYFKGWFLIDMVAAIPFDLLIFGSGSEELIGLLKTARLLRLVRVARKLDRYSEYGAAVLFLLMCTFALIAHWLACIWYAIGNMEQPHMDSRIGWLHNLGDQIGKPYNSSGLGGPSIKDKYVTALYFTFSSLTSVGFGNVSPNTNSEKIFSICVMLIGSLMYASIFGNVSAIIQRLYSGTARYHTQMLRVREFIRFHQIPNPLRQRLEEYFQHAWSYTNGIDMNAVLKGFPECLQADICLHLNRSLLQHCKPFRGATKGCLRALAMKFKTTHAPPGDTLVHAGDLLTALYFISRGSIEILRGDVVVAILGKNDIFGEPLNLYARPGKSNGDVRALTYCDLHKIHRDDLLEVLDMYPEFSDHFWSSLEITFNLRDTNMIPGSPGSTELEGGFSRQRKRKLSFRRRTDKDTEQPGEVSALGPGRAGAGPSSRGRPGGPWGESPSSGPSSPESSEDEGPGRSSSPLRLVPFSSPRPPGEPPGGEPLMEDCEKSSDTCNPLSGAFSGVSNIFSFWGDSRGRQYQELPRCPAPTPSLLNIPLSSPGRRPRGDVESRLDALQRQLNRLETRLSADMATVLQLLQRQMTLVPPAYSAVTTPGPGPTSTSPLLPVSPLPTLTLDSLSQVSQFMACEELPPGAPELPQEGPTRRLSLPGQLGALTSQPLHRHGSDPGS
KCNK9 inh: human KCNK9 channel inhibition | Q9NPC2 | HEK293 KCNK9, FluxOR thallium flux fluorescence; stronger effect = lower value | B-score at 10 µM | hit rate 1.2% among 310,000 | AID 488922;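 active = ratio B-score over 3 SD below the library mean, with starting fluorescence within 5 SD of its mean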;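 note: negative B-score means less thallium flux so channel inhibition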
KCNK3 inh: human KCNK3 channel inhibition, primary screen. O14649. CHO-KCNK3 thallium flux, FluxOR fluorescence; stronger effect = lower value. B-score at 10 µM. hit rate 0.84% among 340,000. AID 602410;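 active = B-score under library mean minus 4 SD, starting fluorescence ratio at most library mean plus 5 SD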;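 note: more negative B-score means stronger inhibition of thallium flux through KCNK3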
KCNQ1 act: human KCNQ1 channel potentiation or activation; P51787; CHO-K1 KCNQ1, thallium flux FluxOR fluorescence; stronger effect = higher value; B-score at 10 µM; hit rate 0.35% among 310,000;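 active = fluorescence ratio B-score, a plate-corrected score, at least three library SD, with initial intensity B-score within 5 SD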
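Schedule – 37 °C overnight plating, 90-min dark dye load, 20-min compound pretreatment · System – stable KCNQ1 CHO-K1 line · Probe or stimulus – thallium- and potassium-containing depolarizing buffer · Measured by – kinetic FluxOR fluorescence, 10 s baseline plus 110 s post-stimulus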
Kir21 inh: Kir2.1 (mouse) channel inhibition; P35561; HEK293-Kir2.1, FluxOR thallium flux fluorescence; stronger effect = lower value; B-score at 10 µM; hit rate 0.85% among 310,000; AID 1672;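 active = fluorescence ratio B-score at or below minus 3 SD of library scores, with starting-brightness B-score within 2 SD, cut at about -4.2 in these data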;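 note: channel flux triggered by added potassium and thallium sulfate stimulus; B-score of peak minus minimum fluorescence over baseline after thallium stimulus; more negative B-score means stronger Kir2.1 block with less thallium influx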
KCNQ1 inh: blocks the human KCNQ1 potassium channel. B-score at 10 µM. hit rate 1.3% among 310,000. AID 2642. P51787. CHO-K1 KCNQ1, FluxOR thallium flux fluorescence; stronger effect = higher value;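 active = compounds whose thallium flux B-score, printed positive for inhibition, exceeds three library SD while starting fluorescence stays within three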;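 note: channel opened by potassium depolarization with thallium stimulus after 20 min compound exposure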
KCNK9 inh conf: human KCNK9 inhibitor confirmation; shares compounds with KCNK9 inh; HEK293 KCNK9 cells, FluxOR thallium flux fluorescence; inhibition, % at 10 µM; hit rate 43% among 4,900; AID 492992;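 active = thallium signal inhibited by more than 5 SD of the compound-free buffer control wells, on both duplicate plates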;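 note: 0% = assay buffer control wells without compound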
Kir21 sel: mouse Kir2.1 off-target activity of KCNK9 modulators | shares compounds with KCNK9 inh | AID 492993 | Kir2.1 cells, FluxOR thallium flux fluorescence | inhibition, % at 10 µM | hit rate 4% among 4,900;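 active = thallium signal drop more than 5 SD beyond the mean of the no-compound control wells, seen in both duplicate plates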;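 note: signal is fluorescence rise after thallium addition divided by baseline fluorescence; plate controls were assay buffer only for no effect and full block by chlorpromazine control for full effect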
KCNK9 uninduced: non-induced cell nonspecific activity of KCNK9 modulators | hit rate 40% among 4,900 | shares compounds with KCNK9 inh | non-induced KCNK9-HEK293, FluxOR thallium flux | inhibition, % at 10 µM;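 active = thallium signal drop beyond 5 SD of the untreated control mean, on both duplicate plates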;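 note: plate controls were buffer only IC0 wells for no effect and SID17386958 at its maximal inhibitory level for full effect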
An asterisk follows results filed as active; i = inactive; . = not tested or not shown. Hits are enriched below; roughly 3.7% of the tested compounds scored in any of these assays.

SMILES	hERG rescue	KCNK9 inh	KCNK3 inh	KCNQ1 act	Kir21 inh	KCNQ1 inh	KCNK9 inh conf	Kir21 sel	KCNK9 uninduced
Cc1cc2nnc(SCC(=O)NC3CCCCC3)n2c(N)n1	-0.2	i	i	i	1.29	i	.	.	.
COc1ccccc1CN1CC(C(=O)NCc2cc(C(C)C)no2)CCC1=O (centres undefined)	-6.0	i	i	i	0.38	i	.	.	.
Cc1ccccc1C(=O)NC1CC2CCCC(C1)N2Cc1ccccc1 (centres undefined)	-11.1	i	i	i	-0.07	i	i	i	i
Cc1ccc(NC(=O)c2cccc(OC(F)F)c2)c(OC(F)F)c1	-4.9	-8.66*	i	i	-1.89	i	54.0%*	i	35.0%*
COCCn1c(SCC(=O)N(C)C2CCS(=O)(=O)C2)nc2ccccc2c1=O (centres undefined)	-9.3	i	i	i	0.53	i	.	.	.
Nc1nccnc1C(=O)OCC(=O)NC1CCCc2ccccc21 (centres undefined)	.	.	i	.	.	.	.	.	.
O=C(O)COC(=O)C1C(c2ccccc2)C(C(=O)O)C1c1ccccc1 (centres undefined)	-2.6	i	i	i	-0.06	i	.	.	.
COc1ccc(NC(=O)c2ccc(-c3nn(C)c(=O)c4ccccc34)cc2)cc1C(N)=O	-6.6	i	i	i	-0.08	i	.	.	.
COC(=O)c1ccc(/C=N/N2CCN(Cc3ccc(C)cc3C)CC2)cc1	-12.5	i	i	i	0.19	i	i	i	i
CC1CCN(c2c(NCC3CCC(C(=O)NCCCc4ccccc4)CC3)c(=O)c2=O)CC1 (centres undefined)	-8.3	i	.	i	0.94	i	.	.	.
COC(=O)C1=C(C)N(Cc2ccc(C)cc2)C(=O)/C1=C\c1ccc(O)c(OC)c1	-20.5	-8.92*	i	i	-0.35	i	62.5%*	i	40.0%*
CCOc1ccc(CC(=O)NCc2cn3c(C)csc3n2)cc1	-8.2	i	i	i	0.95	i	.	.	.
CCCCCNC(=O)c1ccc2c(=O)[nH]c3c(C(=O)NCC4CCCO4)sc(=S)n3c2c1 (centres undefined)	-20.2	i	i	i	1.1	i	.	.	.
O=C(OCc1ccc(Br)cc1)c1cccc(S(=O)(=O)N2CCCC2)c1	-21.4	-12.4*	i	i	-1.82	i	i	i	33.5%*
COc1ccc(CN2CCN(S(=O)(=O)c3ccc(C)cc3)CC2)cc1Br	-12.2	i	i	i	-0.51	i	i	i	i
O=C(Nc1ccc(N2CCCC2)c(Cl)c1)c1ccc2c(c1)OCCO2	-6.2	i	i	i	1.26	i	.	.	.
CC(=O)c1cccc(NC(=S)NC(=O)c2cccc(C)c2)c1	-8.3	i	i	i	0.69	i	.	.	.
CCCCOc1ccccc1NC(=O)c1scc2c1OCCO2	-20.0	-11.7*	i	i	0.21	i	47.5%*	i	36.0%*
O=C(Nc1nc2c(s1)CCCC2)c1cccnc1	-12.4	i	i	i	-0.68	i	.	.	.
CCOC(=O)c1cccc(N/C=C/C(=O)c2ccc(OC)c(OC)c2)c1	4.3	-16.4*	i	i	1.03	i	76.0%*	i	38.5%*
Cc1cc(OCC(=O)Nc2sc3c(c2C#N)CC(C)(C)NC3(C)C)c(C(C)C)cc1Cl	-10.0	i	i	i	-1.53	i	.	.	.
CC(=O)c1ccc2c(c1)N(C)c1ccccc1S2	-6.5	i	i	i	0.82	i	i	i	i
COc1ccc2c(c1)C(SCC(=O)NCCc1ccccc1)CC(C)(C)O2 (centres undefined)	-9.5	i	i	i	-3.39	i	i	i	i
COc1ccc(Cl)cc1NC(=O)C(C)N(C)Cc1cccc(Cl)c1Cl (centres undefined)	-7.8	-13.3*	i	i	-0.87	i	75.5%*	i	52.0%*
CC(C(=O)Nc1ccccc1Br)N1c2cccc3cccc(c23)S1(=O)=O (centres undefined)	-4.2	i	i	i	-2.52	i	.	.	.
SMILES	hERG rescue	KCNK9 inh	KCNK3 inh	KCNQ1 act	Kir21 inh	KCNQ1 inh	KCNK9 inh conf	Kir21 sel	KCNK9 uninduced
COCCN(C(=O)COC(=O)C1CC1)c1c(N)n(Cc2ccccc2)c(=O)[nH]c1=O	-6.6	i	i	i	0.24	i	.	.	.
Cc1ccc(C)c(N=C2CCCN2Cc2ccccc2)c1C#N	-12.9	-8.9*	i	i	-3.18	i	i	i	36.0%*
CCc1nc2c(s1)CCc1onc(-c3ccc(Cl)cc3)c1-2	-9.7	-12.9*	i	i	-0.72	i	69.5%*	i	37.5%*
CCOC(=O)C1CCN(c2nc(-c3ccc(Br)cc3)nc3ccccc23)CC1	-12.4	-8.81*	i	i	2.6	i	i	i	22.5%*
CC(=O)c1ccc(OC(=O)CCN2c3ccccc3Sc3ccccc32)cc1	-7.2	-11.7*	i	i	1.17	i	74.5%*	i	27.5%*
COc1cccc(C(=O)Nn2c(-c3cccs3)nc3ccccc3c2=O)c1OC	-14.6	i	i	i	0.57	i	.	.	.
O=C(Cc1sc(Nc2ccccc2)nc1-c1ccccc1)NCc1ccccc1	-5.5	-9.16*	i	i	0.01	i	62.5%*	i	31.0%*
N#Cc1ccc(OCC(=O)NNC(=S)NC2CCCCC2)cc1	.	.	i	.	.	.	.	.	.
CCCCCCCCC/C(=N\O)c1ccccn1	-7.0	-14.9*	i	i	-2.19	7*	41.0%*	i	49.5%*
Cc1ccc(-c2c(C)sc3ncn(CC(=O)N4CCOCC4)c(=O)c23)cc1C	-12.1	i	i	i	-0.21	i	i	i	i
CC(Sc1cccc[n+]1[O-])C(=O)Nc1cccc([N+](=O)[O-])c1 (centres undefined)	-4.4	i	i	i	0.01	i	.	.	.
CN(C)c1cccc2c(C=C(C#N)C#N)ccc(N(C)C)c12	-8.0	i	i	i	0.01	i	.	.	.
